Rad51 HR inh – human RAD51 strand exchange inhibitors, primary screen, biochemical, fluorescence; AID 1385, 2008; 200,000 compounds, 0.085% hits; inhibition, % at 10 µM; hRad51 DNA strand exchange, fluorescence dequenching;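 active = inhibition above 40% at the single screening dose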;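 also: 0% = DMSO control wells and 100% = blanks with heterologous ssDNA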
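Material: human Rad51–ssDNA filaments; Probe or stimulus: labelled 47-mer dsDNA for strand exchange; Doses: single 10 µM dose; Incubation: 37 °C 15-min filament assembly, 30-min compound preincubation, 15-min exchange; Technique: FRET fluorescence dequenching, excitation 485 nm, emission 520 nm; Measure: Fluorescence-based percent inhibition, control- and blank-normalised; Benchmarks: plate control and blank wells.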
STAT1 activator – STAT1 signaling activators, primary screen, cell-based, HTS, luciferase reporter; 200,000 compounds, 2.6% hits; NIH 3T3 STAT1-luciferase reporter, IFN-gamma, luminescence; 100% = IFN-gamma alone, no compound; activation (% of control), % at 5.5 µM;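 active = activation above the screen-wide mean activation plus 3 SD, cut at about 130% in these data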;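 also: raw ratio to IFN-gamma control signal so 100% means no change and 0% no light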
NF-kB neuron act – activators of NF-kB expression in neurons, primary screen, cell-based, HTS | fold change at 12.5 µM | 190,000 compounds, 1.6% hits | human neuronal cells, NF-kB reporter expression; stronger effect = higher value | AID 1239, 2008; in the data active = fold change above about 3.3
FLuc inhib CS – firefly luciferase enzyme inhibitors, primary screen, artefact control for luciferase-based inhibitor screens, biochemical, luminescence, ATPLite; Luciferin 4-monooxygenase (Photinus pyralis), P08659; 10 min; inhibition, % at 10 µM; 200,000 compounds, 1.5% hits;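 active = inhibition above about 50% when tested at 10 µM, limit read from the data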
Target sequence (P08659 whole entry, looked up): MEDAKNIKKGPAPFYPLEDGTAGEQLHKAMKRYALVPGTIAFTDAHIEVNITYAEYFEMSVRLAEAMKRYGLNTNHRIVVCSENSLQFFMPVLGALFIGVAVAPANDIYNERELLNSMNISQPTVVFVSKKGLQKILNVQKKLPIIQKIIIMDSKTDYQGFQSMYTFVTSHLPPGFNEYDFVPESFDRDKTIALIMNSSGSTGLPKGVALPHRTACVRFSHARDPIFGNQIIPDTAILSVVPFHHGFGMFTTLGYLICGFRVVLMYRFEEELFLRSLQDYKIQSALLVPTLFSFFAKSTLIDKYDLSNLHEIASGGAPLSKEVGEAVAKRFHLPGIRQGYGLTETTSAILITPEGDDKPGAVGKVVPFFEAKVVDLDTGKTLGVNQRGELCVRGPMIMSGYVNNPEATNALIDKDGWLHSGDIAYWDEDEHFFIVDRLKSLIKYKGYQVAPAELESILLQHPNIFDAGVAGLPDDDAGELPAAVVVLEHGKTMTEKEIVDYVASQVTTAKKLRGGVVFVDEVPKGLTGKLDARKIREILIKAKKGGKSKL
APP 5'UTR act – activators of APP 5'UTR luciferase reporter, primary screen, SH-SY5Y cells; AID 1276, 2008; activation, % at 2 µM; 190,000 compounds, 1% hits; SH-SY5Y APP 5'UTR luciferase reporter, luminescence; zero percent = DMSO vehicle wells;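 active = activation above a set limit, based on mean plus 3 SD of controls, cut at about 140% in these data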
FLuc stim CS – FLuc activators, initial screening, artefact control for FLuc-dependent activation tests, biochemical, ATPlite luminescence | activation factor at 10 µM | ATPlite luciferase biochemical, 10 min; 0 = ATP-free wells, 1 = DMSO control | 200,000 tested, under 10 active;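 active = luciferase activation factor, scaled between plate controls, of at least 2 with compound at 10 µM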
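Assay system – cell-free luciferase reagent · Medium – PBS-based ATP solution · Dosing – test compounds dosed from 2 mM stocks in 100% DMSO · Timing – 10 min, room temperature · Technique – light output (luminescence) · Measure – luminescence gain marking luciferase activators · Controls – No-ATP low control, compound-free enzyme-plus-ATP high control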
* hit, by the source's call. Only some compounds are listed: those with a hit (about 3.9% of all), similar ones and a draw of the others.

`CCOC(=O)c1sc(-c2ccc(F)cc2)cc1N` gave Rad51 HR inh -2, STAT1 activator 125, NF-kB neuron act 2.1, FLuc inhib CS 13, APP 5'UTR act 95 and FLuc stim CS 0.9.
O=C(Nc1ccc2c(c1)OCO2)Nc1ccc2c(c1)OCO2 was read as Rad51 HR inh -3, STAT1 activator 141*, NF-kB neuron act 2.1, FLuc inhib CS 40, APP 5'UTR act 136* and FLuc stim CS 0.6.
CC1(C)CC(=O)c2sc(NC(=O)c3ccccc3)nc2C1 was read as Rad51 HR inh 4, STAT1 activator 128, NF-kB neuron act 3.5*, FLuc inhib CS 88*, APP 5'UTR act 170* and FLuc stim CS 0.1.
For Cc1ccc(C(=O)c2ccccc2C(=O)OCC(=O)Nc2ccc(SC(F)F)cc2)cc1 the results were Rad51 HR inh 9, STAT1 activator 101, NF-kB neuron act 0.91, FLuc inhib CS 4, APP 5'UTR act -23 and FLuc stim CS 1.
For CN(C)/N=C/c1ccc(OS(=O)(=O)c2ccccc2)cc1 the results were Rad51 HR inh -7, STAT1 activator 140*, NF-kB neuron act 4.8*, FLuc inhib CS 3, APP 5'UTR act 89 and FLuc stim CS 1.
CCOc1ccc2nc(NC(=O)CCC(=O)c3cccs3)sc2c1 was read as Rad51 HR inh 7, STAT1 activator 127, NF-kB neuron act 1.8, FLuc inhib CS 28, APP 5'UTR act 73 and FLuc stim CS 0.7.
Screening O=c1oc2ccccc2cc1-c1ccc(O)cc1 returned Rad51 HR inh 1, STAT1 activator 134*, NF-kB neuron act 2.6, FLuc inhib CS 27, APP 5'UTR act 47 and FLuc stim CS 0.7.
Screening CCCCOc1cccc(-c2cc(C(=O)NNC(=S)NCC)c3ccccc3n2)c1 returned Rad51 HR inh 0, STAT1 activator 103, NF-kB neuron act 1, FLuc inhib CS 33, APP 5'UTR act -7 and FLuc stim CS 0.7.
For COc1cccc(N=c2oc3ccc(OC)cc3cc2-c2nc3ccccc3[nH]2)c1 the results were Rad51 HR inh 4, STAT1 activator 135*, NF-kB neuron act 3.1, FLuc inhib CS 13, APP 5'UTR act 90 and FLuc stim CS 0.9.
Screening Cc1cccc(NC(=S)NC(=O)c2cccs2)n1 returned Rad51 HR inh 1, STAT1 activator 120, NF-kB neuron act 2, FLuc inhib CS 45, APP 5'UTR act 82 and FLuc stim CS 0.6.
For O=CN/C=C/c1cc(O)ccc1O the results were Rad51 HR inh 2.
Screening C/C(=N\O)c1ccc(N2C(=O)C3CC=C(Cl)CC3C2=O)cc1 (centres undefined) returned Rad51 HR inh 0, STAT1 activator 139*, NF-kB neuron act 2.1, FLuc inhib CS -2, APP 5'UTR act 144* and FLuc stim CS 1.
Screening c1ccc(Nc2ncnc3[nH]ncc23)cc1 returned Rad51 HR inh -7.
Screening Nc1c(Cl)ncnc1N/N=C/c1ccccn1 returned Rad51 HR inh -10, STAT1 activator 114, NF-kB neuron act 1.1, FLuc inhib CS 37, APP 5'UTR act -92 and FLuc stim CS 0.6.
`CCCN1C(=O)N(c2cccc(C)c2)C(C)(O)CC1(C)C` (centres undefined) gave Rad51 HR inh 18.
`Cc1ccc(NC(=O)c2oc3ccccc3c2NC(=O)C2CCCO2)cc1C` (centres undefined) gave STAT1 activator 127, FLuc inhib CS 2, APP 5'UTR act 176* and FLuc stim CS 1.
COc1cccc(CNC(=O)C(C(=O)NCc2cccc(OC)c2)c2ncc(C(F)(F)F)cc2Cl)c1 was read as Rad51 HR inh 12, STAT1 activator 101, NF-kB neuron act 1, FLuc inhib CS -3, APP 5'UTR act 1 and FLuc stim CS 1.
Screening N/C(=N\N=C\c1ccc2c(c1)OCO2)c1nonc1N returned Rad51 HR inh 16, STAT1 activator 132*, NF-kB neuron act 7.6*, FLuc inhib CS 78*, APP 5'UTR act 221* and FLuc stim CS 0.2.
`O=C(NN=C1C2CC3CC1CC(Cl)(C3)C2)c1cccs1` gave Rad51 HR inh -4, STAT1 activator 128, NF-kB neuron act 1.4, FLuc inhib CS 2, APP 5'UTR act 141* and FLuc stim CS 1.
For O=C1c2ccccc2NC(c2ccccc2)N1/N=C/c1ccccc1 (centres undefined) the results were Rad51 HR inh 3, STAT1 activator 112, NF-kB neuron act 3.8*, FLuc inhib CS 3, APP 5'UTR act 128 and FLuc stim CS 1.
For COC(=O)C1=C(O)/C(=C\c2cc(C)n(-c3ccccc3C)c2C)N=C1C the results were Rad51 HR inh -3, STAT1 activator 101, NF-kB neuron act 1.1, FLuc inhib CS 34, APP 5'UTR act 10 and FLuc stim CS 0.7.
For NS(=O)(=O)c1ccc(NC(=O)/C=C/c2cn(-c3ccccc3)nc2-c2cccc(Cl)c2)cc1 the results were Rad51 HR inh -2, STAT1 activator 108, NF-kB neuron act 1, FLuc inhib CS 0, APP 5'UTR act -6 and FLuc stim CS 1.
Screening Nc1cc(-c2ccc(Cl)cc2)nn1-c1ccccc1 returned Rad51 HR inh 6, STAT1 activator 149*, NF-kB neuron act 2.6, FLuc inhib CS 30, APP 5'UTR act 88 and FLuc stim CS 0.7.
Screening COc1ccc(CCNCC2C(Oc3ccc(Cl)cc3)C(=O)N2c2ccccc2C)cc1OC (centres undefined) returned STAT1 activator 85, NF-kB neuron act 0.61, FLuc inhib CS -2, APP 5'UTR act 15 and FLuc stim CS 1.
For COc1ccc2occ(C(C)=O)c2c1 the results were Rad51 HR inh -6, STAT1 activator 94, NF-kB neuron act 0.95, FLuc inhib CS -3, APP 5'UTR act -37 and FLuc stim CS 1.
O=C(c1ccco1)N1CCc2ccccc21 was read as Rad51 HR inh 7, STAT1 activator 134*, NF-kB neuron act 2.3, FLuc inhib CS 14, APP 5'UTR act 55 and FLuc stim CS 0.9.
For N#CC1=C(N)OC2=C(CCc3ccccc32)C1c1ccccc1 (centres undefined) the results were Rad51 HR inh 3, STAT1 activator 104, NF-kB neuron act 4.7*, FLuc inhib CS -6, APP 5'UTR act -96 and FLuc stim CS 1.1.
Screening C/C(=N\Nc1cccc2cccnc12)c1ccccc1O returned Rad51 HR inh 14, STAT1 activator 118, NF-kB neuron act 6.9*, FLuc inhib CS 68*, APP 5'UTR act 202* and FLuc stim CS 0.3.
